# Assay results gathered from unrelated publications.
# Protocols differ between the studies behind these lines.
# Target: Mitogen-activated protein kinase 13 (MAPK13, Homo sapiens, UniProt O15264)
# One construct used (O15264 1-365): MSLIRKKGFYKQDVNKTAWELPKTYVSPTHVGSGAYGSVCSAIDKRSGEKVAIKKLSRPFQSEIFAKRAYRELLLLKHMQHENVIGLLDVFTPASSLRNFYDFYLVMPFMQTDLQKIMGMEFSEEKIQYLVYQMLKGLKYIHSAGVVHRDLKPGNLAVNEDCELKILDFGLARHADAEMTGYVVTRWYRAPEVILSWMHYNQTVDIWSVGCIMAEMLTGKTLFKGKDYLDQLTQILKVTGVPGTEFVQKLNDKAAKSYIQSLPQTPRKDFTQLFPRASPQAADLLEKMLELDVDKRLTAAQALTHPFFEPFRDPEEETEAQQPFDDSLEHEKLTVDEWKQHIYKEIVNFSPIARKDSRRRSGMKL
Structure (SMILES),read-out,action,method,tested at,endpoint,result
Cn1cc(-c2cc(F)cc(N3CCn4c(cc5c4CCCC5)C3=O)c2CO)cc(Nc2ccc(N3CCN(C4COC4)CC3)cn2)c1=O,enzyme activity,inhibitor,,0.1 µM,inhibition,15%
CC(C)(C)c1cc(C=C(C#N)C#N)cc(Br)c1O,enzyme activity,inhibitor,,0.5 µM,remaining activity,98.5%
Cc1nn(C)cc1-c1nc2c(N3CCN(Cc4ccc(Cl)cc4)CC3)c(Cl)cnc2[nH]1,binding,,competition with immobilised ligand,1 µM,remaining binding,100%
N#CC1(c2ccccn2)CCN(Cc2cc(C(=O)O)c(=O)n3ccccc23)CC1,cell-free assay,,competition with immobilised ligand,1 µM,remaining binding,100%
COc1cc(Nc2ncc(F)c(Nc3ccc4c(n3)NC(=O)C(C)(C)O4)n2)cc(OC)c1OC,binding,,competition with immobilised ligand,10 µM,inhibition,100%
Cn1cc(-c2cccc(N3CCc4c(sc5c4CC(C)(C)C5)C3=O)c2CO)cc(Nc2ccncn2)c1=O,enzyme activity,inhibitor,,1 µM,inhibition,5%
COc1ncccc1-c1cnn2ccc(N3CCN(C(=O)OC(C)C)CC3)nc12,binding,,competition with immobilised ligand,1 µM,remaining binding,100%
O=c1[nH]c2ccccc2n1C1CCN(Cc2ccc(-c3[nH]c4cc5ncnc5cc4nc3-c3ccccc3)cc2)CC1,cell-free assay,,,0.5 µM,remaining signal,102%
Cn1cncc1[C@](O)(COc1ccc(C#N)cc1-c1ccc(OC(F)(F)F)cc1)c1ccc(C#N)cc1,cell-free assay,,competition with immobilised ligand,1 µM,remaining binding,87%
